The text below walks through data of ChEMBL document CHEMBL1124069, “Synthesis and pharmacological characterization of a series of leukotriene analogues with antagonist and agonist activities” (1988).

For experiment [1], the system named is Cysteinyl leukotriene receptor (Cavia porcellus). In words: Ability to inhibit the contraction induced by 8 nM LTE4 on isolated guinea pig tracheal strips at 10 uM dose; % antagonism / % basal tension. Particulars: Trachea.
Experiment [2] is filed under the species Cavia porcellus. In words: Ability to inhibit the contraction induced by 8 nM LTE4 on isolated guinea pig tracheal strips at 10 uM dose; % antagonism / % basal tension, Agonist activity was too great to determine if there was any partial antagonism/100. The class given is functional. The note with it: Trachea, filed as agonist. The method in brief:
(§1)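 Guinea pig tracheal spirals were held at 2 g resting tension and stabilized for 60 min, with bath changes every 15 min. Tissues received two 10-min challenges with 8 nM LTE4, each followed by a 60-min wash. Test compound was then added for 10 min, noting any resting-tension change, before a third LTE4 challenge. % inhibition = (2nd−3rd)/2nd×100, corrected for paired vehicle tissue. Significance was tested by paired t test (p<0.05).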

For experiment [3], the species on record is Cavia porcellus. In words: Ability to inhibit the contraction induced by 8 nM LTE4 on isolated guinea pig tracheal strips at 1 uM dose; % antagonism / % basal tension. The class given is functional, Trachea. In outline: as §1
Experiment [4] is filed under the species Cavia porcellus. As to the kind of experiment: Ability to inhibit the contraction induced by 8 nM LTE4 on isolated guinea pig tracheal strips at 3.3 uM dose; % antagonism / % basal tension.
The species entered for experiment [5] is Cavia porcellus. As to the kind of experiment: Ability to inhibit the contraction induced by 8 nM LTE4 on isolated guinea pig tracheal strips at 50 uM dose; % antagonism / % basal tension, compound was checked against BaCl2 as agonist at specified concentration/14. The class given is functional, Trachea. The method in brief:
as §1

Experiment [6] is filed under the species Cavia porcellus. As to the kind of experiment: Ability to inhibit the contraction induced by 8 nM LTE4 on isolated guinea pig tracheal strips at 5 uM dose; % antagonism / % basal tension. The class given is functional, Trachea. In outline:
as §1

Experiment [7] is filed under the species Cavia porcellus. As to the kind of experiment: Ability to inhibit the contraction induced by 8 nM LTE4 on isolated guinea pig tracheal strips at 4 uM dose; % antagonism / % basal tension. The class given is functional, Trachea.

`CCCCCCCc1ccc(C/C=C\[C@@H](SCc2cccc(/C=C/C(=O)O)c2)[C@@H](O)CCCC(=O)O)cc1`: the Ratio in experiment [1] turned out to be 34.

Regarding `CCCCCCCc1ccc(C/C=C\[C@@H](SCc2ccc(C(=O)O)cc2F)[C@@H](O)CCCC(=O)O)cc1`, in experiment [1], the Ratio came out at 63. In the case of `CCCCCCCc1ccc(C/C=C\[C@@H](SCc2ccc(C(=O)O)cc2[N+](=O)[O-])[C@@H](O)CCCC(=O)O)cc1`, the Ratio in experiment [1] worked out at 24. Regarding `CCCCCCCc1ccc(C/C=C\[C@@H](SCc2ccccc2C(=O)O)[C@@H](O)CCCC(=O)O)cc1`, the Ratio in experiment [1] was 39. Take `CCCCCCOc1ccc(C/C=C\[C@@H](SCc2ccc(C(=O)O)cc2OC)[C@@H](O)CCCC(=O)O)cc1`: the Ratio entry in the experiment listed under Cavia porcellus [2] was “Agonist activity was too great to determine if there was any partial antagonism”. Take `CCCCCCCc1ccc(C/C=C\[C@@H](SCc2ccc(N)c(C(=O)O)c2)[C@@H](O)CCCC(=O)O)cc1`: the Ratio in experiment [1] is 68. Still for that read-out and setting: to `CCCCCCCc1ccc(C/C=C\[C@@H](Sc2cccc(N)c2)[C@@H](O)CCCC(=O)O)cc1` belongs 14; to `CCCCCCCc1ccc(C/C=C\[C@@H](Sc2ccc(Cl)c(Cl)c2)[C@@H](O)CCCC(=O)O)cc1`, 2; to `CCCCCCOc1ccccc1C/C=C\[C@@H](SCc1ccc(C(=O)O)cc1OC)[C@@H](O)CCCC(=O)O`, 24. `CCCCC/C=C/c1cccc(C/C=C\[C@@H](SCc2ccc(C(=O)O)cc2OC)[C@@H](O)CCCC(=O)O)c1`: the Ratio in experiment [1] was 57; in the experiment filed under Cavia porcellus [3] it was 7. In the case of `CCCCCCOc1cccc(C/C=C\[C@@H](SCc2ccc(C(=O)O)cc2OC)[C@@H](O)CCCC(=O)O)c1`, the Ratio amounted to 86 in experiment [1], 32 in the experiment filed under Cavia porcellus [4] and 14 in the experiment filed under Cavia porcellus [5].

For `CCCCCCCc1ccc(C/C=C\[C@@H](SCc2ccc(C(=O)O)c(N)c2)[C@@H](O)CCCC(=O)O)cc1`, the Ratio in experiment [1] worked out at 51.

Take `CCCCCc1ccc(C/C=C\[C@@H](SCc2ccc(C(=O)O)cc2OC)[C@@H](O)CCCC(=O)O)cc1`: in experiment [1], the Ratio came to 43. Still for that read-out and setting: to `CCCCCCCc1ccc(C/C=C\[C@@H](SCc2ccc(/C=C/C(=O)O)cc2)[C@@H](O)CCCC(=O)O)cc1` belongs 38; to `CCCCC/C=C/c1ccc(C/C=C\[C@@H](SCc2ccc(C(=O)O)cc2OC)[C@@H](O)CCCC(=O)O)cc1`, 39.

Take `CCCCCCCc1cccc(C/C=C\[C@@H](SCc2ccc(C(=O)O)cc2OC)[C@@H](O)CCCC(=O)O)c1`: the Ratio in experiment [1] was 52; in the experiment filed under Cavia porcellus [6] it was 45.

Turning to `CCCCCCCc1ccc(C/C=C\[C@@H](SCc2ccc(C(=O)O)cc2N)[C@@H](O)CCCC(=O)O)cc1`, in experiment [1], the Ratio turned out to be 66. For `CCCCCCCc1ccc(C/C=C\[C@@H](SCc2cccc(C(=O)O)c2)[C@@H](O)CCCC(=O)O)cc1`, the Ratio in the experiment listed under Cavia porcellus [3] worked out at 16. Regarding `CCCc1c(OCC(O)COc2ccc3c(=O)cc(C(=O)O)oc3c2CCC)ccc(C(C)=O)c1O` (stereo not drawn) [FPL-55712], the Ratio in the experiment listed under Cavia porcellus [7] was 62. As to `CCCCCCCc1ccc(C/C=C\[C@@H](SCc2cc(C(=O)O)ccc2N)[C@@H](O)CCCC(=O)O)cc1`, in experiment [1], the Ratio came to 39.

Turning to `CCCCCCCc1ccc(C/C=C\[C@@H](SCc2ccc(C(=O)O)cc2OC)[C@@H](O)CCCC(=O)O)cc1`, the Ratio in experiment [1] was 74; in the experiment listed under Cavia porcellus [6] it was 31. Take `CCCCCCCc1ccc(C/C=C\[C@@H](SCc2ccc(C(=O)O)cc2)[C@@H](O)CCCC(=O)O)cc1`: the Ratio in experiment [1] worked out at 37. On the same count and under the same terms, next, `CCCCCCCc1ccc(C/C=C\[C@@H](Sc2ccc(NC(C)=O)cc2)[C@@H](O)CCCC(=O)O)cc1`: 4.
